Results collected from several papers.
Protocols differ between the studies behind these lines.
AMY2: Pancreatic alpha-amylase (AMY2, Sus scrofa, UniProt P00690)
KRAS G12C: GTPase KRas (KRAS, Homo sapiens, UniProt P01116, G12C)
Genome polyprotein protease: Genome polyprotein, protease (Hepatitis C virus genotype 1b, UniProt Q9WMX2)
GAK: Cyclin-G-associated kinase (GAK, Homo sapiens, UniProt O14976)
RIPK1: Receptor-interacting serine/threonine-protein kinase 1 (RIPK1, Homo sapiens, UniProt Q13546)
PADI3: Protein-arginine deiminase type-3 (PADI3, Homo sapiens, UniProt Q9ULW8)
Maoa: Amine oxidase [flavin-containing] A (Maoa, Rattus norvegicus, UniProt P21396)

| SMILES | target | assay | setting | quantity | result |
| --- | --- | --- | --- | --- | --- |
| Cc1cccc(N(O)N=Nc2ccc(S(=O)(=O)Nc3nccs3)cc2)c1 | AMY2 | enzyme activity, inhibitor | 60 µg/mL | inhibition | 21.1% |
| C=CC(=O)N1CCN(c2cccc(-c3noc([C@@]4(C)CCCc5sc(N)c(C#N)c54)n3)c2)CC1 | KRAS G12C | cell-free assay, inhibitor | – | kinact | 8.33e-05 s⁻¹ |
| COc1cc(Nc2cnc(C#N)c(O[C@H](C)CN(C)C)n2)ncc1-c1cnn(C)c1 | Eukaryotic translation initiation factor 2-alpha kinase 3 (EIF2AK3, Homo sapiens, UniProt Q9NZJ5) | enzyme activity, inhibitor, radiometric | 10 µM | remaining activity | 93% |
| Cc1cc(NS(=O)(=O)c2ccc(N=NN(O)c3ccccc3)cc2)no1 | AMY2 | enzyme activity, inhibitor | 300 µg/mL | inhibition | 73.7% |
| O=C1OC[C@H]2OC(O)[C@H](O)[C@@H](O)[C@@H]2OC(=O)c2cc(O)c(O)c(O)c2-c2c(O)c(O)c3oc(=O)c4c(c(O)c(O)c5oc(=O)c2c3c54)-c2c1cc(O)c(O)c2O (mixture of isomers) | Genome polyprotein protease | enzyme activity, inhibitor, fluorescence | – | IC90 | ~1000 nM |
| COc1cc(Nc2ncnc3ccc(C(F)(F)F)cc23)cc(OC)c1 | GAK | thermal stability, DSF | 10 µM | ΔTm | 0.7 °C |
| COc1cc(C=Cc2cc(-c3ccc(N(C)C)cc3)nc(O)n2)ccc1O | AMY2 | enzyme activity, inhibitor, absorbance | 5 µg/mL | inhibition | 72.4% |
| COc1cc2nccc(Nc3cccc(C(C)=O)c3)c2cc1OC | GAK | thermal stability, DSF | 10 µM | ΔTm | 1.3 °C |
| CN1CCC2(CC1)NC(=O)c1c(c3ccc(Cl)c(Cl)c3n1C)C2C#N (racemic) | Serine/threonine-protein kinase DCLK1 (DCLK1, Homo sapiens, UniProt O15075) | thermal stability, DSF | 10 µM | ΔTm | -0.1 °C |
| CCCOc1ccc(OC)c(F)c1C(=O)c1ccc(C(=O)N[C@@H]2CNC[C@H]2NC(=O)c2ccc3[nH]ncc3c2)cc1 | Serine/threonine-protein kinase MRCK beta (CDC42BPB, Homo sapiens, UniProt Q9Y5S2) | enzyme activity, inhibitor | 0.5 µM | remaining activity | 9% |
| CCN(O)N=Nc1ccc(S(=O)(=O)Nc2cc(C)on2)cc1 | AMY2 | enzyme activity, inhibitor | 120 µg/mL | inhibition | 42.1% |
| Cc1ccc(C(=O)Nc2ccc(CN3CCN(C)CC3)c(C(F)(F)F)c2)cc1C#Cc1cnc2cccnn12 | RIPK1 | enzyme activity, inhibitor | 23.5 nM | remaining activity | 86% |
| CC(C)(C)n1nnc([C@H](CCCNC(=N)CF)NC(=O)c2ccc(-c3ccccc3)cc2)n1 | PADI3 | enzyme activity, inhibitor | – | kinact/KI | 11.7 M⁻¹ s⁻¹ |
| COc1ccc(Nc2ncnc3ccc(C(F)(F)F)cc23)cc1 | GAK | thermal stability, DSF | 10 µM | ΔTm | 0.3 °C |
| NC(=O)[C@H](CCCN=C(N)N)NC(=O)c1ccccc1 | PADI3 | enzyme activity, substrate | – | Km | 13900 µM |
| C=CC(=O)Nc1ccc(-c2noc([C@@]3(C)CCCc4sc(N)c(C#N)c43)n2)cc1 | KRAS G12C | cell-free assay | – | kinact | 0.00011 s⁻¹ |
| N=C(CCl)NCCC[C@H](NC(=O)c1ccccc1)c1nn[nH]n1 | PADI3 | enzyme activity, inhibitor | – | kinact/KI | 49.6 M⁻¹ s⁻¹ |
| COc1cc(Nc2ccnc3ccccc23)cc(OC)c1OC | GAK | thermal stability, DSF | 10 µM | ΔTm | 4.4 °C |
| COc1ccc(CN)cc1 | Maoa | enzyme activity, substrate | pH 7.5 | Km | 80 µM |
| Cc1cc(NS(=O)(=O)c2ccc(N=NN(C)O)cc2)no1 | AMY2 | enzyme activity, inhibitor | 20 µg/mL | inhibition | 10.5% |

| SMILES | target | assay | setting | quantity | result |
| --- | --- | --- | --- | --- | --- |
| COc1ccc(Nc2ccnc3ccc(C(F)(F)F)cc23)cc1OC | GAK | thermal stability, DSF | 10 µM | ΔTm | 3.4 °C |
| CCCN(O)N=Nc1ccc(S(=O)(=O)Nc2cc(C)on2)cc1 | AMY2 | enzyme activity, inhibitor | 60 µg/mL | inhibition | 21.1% |
| COc1cc(C=CC(=O)CC(c2ccc([N+](=O)[O-])cc2)n2ccnc2)ccc1O (stereo not shown) | AMY2 | enzyme activity, inhibitor, absorbance | 1.25 µg/mL | inhibition | 52.7% |
| CC(C)(C)n1nnc([C@H](CCCNC(=N)CF)NC(=O)c2ccccc2)n1 | PADI3 | enzyme activity, inhibitor | – | kinact/KI | 8.67 M⁻¹ s⁻¹ |
| N#Cc1ccccc1Nc1ccnc2ccc(C(F)(F)F)cc12 | GAK | thermal stability, DSF | 10 µM | ΔTm | 0.6 °C |
| Nc1ncnc2occ(-c3ccc(NC(=O)Nc4cc(C(F)(F)F)ccc4F)cc3)c12 | Cyclin-dependent kinase 4, with cyclin D1 (CDK4, Homo sapiens, UniProt P11802) | cell-free assay, inhibitor | 20 µM | remaining signal | 17% |
| Cc1ccc(N(O)N=Nc2ccc(S(=O)(=O)Nc3cc(C)on3)cc2)cc1 | AMY2 | enzyme activity, inhibitor | 60 µg/mL | inhibition | 26.3% |
| C=CC(=O)Nc1cccc(-c2noc([C@@]3(C)CCCc4sc(N)c(C#N)c43)n2)c1 | KRAS G12C | cell-free assay, inhibitor | – | kinact | 0.000306 s⁻¹ |
| CS(=O)(=O)c1ccc(Nc2ccnc3ccc(C(F)(F)F)cc23)cc1 | GAK | thermal stability, DSF | 10 µM | ΔTm | 0.2 °C |
| CC/C(=N\NC(=O)NCc1cccc(O)c1)c1ccc(O)c(C)c1O | Fibroblast growth factor receptor 3 (FGFR3, Homo sapiens, UniProt P22607, K650E) | enzyme activity, inhibitor | 0.1 µM | inhibition | 1.3% |
| NCc1ccc(C(F)(F)F)cc1 | Maoa | enzyme activity, substrate | pH 7.5 | Km | 194 µM |
| CS(=O)(=O)c1cccc(Nc2ccnc3ccc(C(F)(F)F)cc23)c1 | GAK | thermal stability, DSF | 10 µM | ΔTm | 0.3 °C |
| Cc1ccc(C(=O)NCc2ccsc2)cc1C#Cc1cn(C(C)C)c2ncnc(N)c12 | RIPK1 | enzyme activity, inhibitor | 1 µM | activity vs control | 30% |
| N=C(CF)NCCC[C@H](NC(=O)c1ccccc1)c1nn[nH]n1 | PADI3 | enzyme activity, inhibitor | – | kinact/KI | 7.25 M⁻¹ s⁻¹ |
| O=S(=O)(Nc1nccs1)c1ccc(N=NN(O)c2ccccc2)cc1 | AMY2 | enzyme activity, inhibitor | 60 µg/mL | inhibition | 15.8% |
| N=C(CF)NCCC[C@H](NC(=O)c1ccc(-c2ccccc2)cc1)c1nn[nH]n1 | PADI3 | enzyme activity, inhibitor | – | kinact/KI | 5.08 M⁻¹ s⁻¹ |
| CCCN(O)N=Nc1ccc(S(=O)(=O)Nc2onc(C)c2C)cc1 | AMY2 | enzyme activity, inhibitor | 20 µg/mL | inhibition | 26.3% |
| O=c1oc2c(O)c(O)cc3c(=O)oc4c(O)c(O)cc1c4c23 | Genome polyprotein protease | enzyme activity, inhibitor, fluorescence | – | IC90 | < 10000 nM |
| CC(C)(C)n1nnc([C@H](CCCNC(=N)CF)NC(=O)c2ccccc2C(=O)O)n1 | PADI3 | enzyme activity, inhibitor | – | kinact/KI | 261 M⁻¹ s⁻¹ |
| COc1cc(C=Cc2cc(-c3ccccc3)nc(O)n2)ccc1O | AMY2 | enzyme activity, inhibitor, absorbance | 5 µg/mL | inhibition | 76.3% |
